Reference: ChEMBL document CHEMBL1138555, “N-acylated and N,N'-diacylated imidazolidine-2-thione derivatives and N,N'-diacylated tetrahydropyrimidine-2(1H)-thione analogues: synthesis and antiproliferative activity” (Eur J Med Chem, 2009)

System: MT4
Assay: Antiproliferative activity against human MT4 cells assessed as reduction of growth by MTT assay
Assay type: functional, cell-based
Summary of the method: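 MT-4 lymphoblastoid T cells (ATCC) in RPMI 1640 with 10% FCS, penicillin/streptomycin, checked for mycoplasma. 1 × 10⁴ mock-infected cells per well with serial dilutions from a 100 mM DMSO stock. Incubated 4 days at 37 °C, viable cells counted by MTT. IC50 versus untreated controls by linear regression. Mean of three separate experiments.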

SMILES	IC50 [µM]
O=C(c1cc(Cl)cc(Cl)c1)N1CCCN(C(=O)c2cc(Cl)cc(Cl)c2)C1=S	30
O=C(c1ccccc1Cl)N1CCCN(C(=O)c2ccccc2Cl)C1=S	> 100
CC(C)(C)C(=O)N1CCN(C=O)C1=S	43
O=CN1CCN(C(=O)/C=C/c2ccccc2)C1=S	> 100
N#CC(C#N)=CN1CCN(C(=O)c2ccco2)C1=O	> 100
CC(=O)/C(=C/N1CCN(C(=O)c2ccco2)C1=O)C(=O)c1ccccc1	> 100
O=C(c1ccccc1Cl)N1CCN(C(=O)c2ccccc2Cl)C1=S	54
COc1cc(C(=O)N2CCCN(C(=O)c3cc(OC)c(OC)c(OC)c3)C2=S)cc(OC)c1OC	> 100
